The source made the active and inactive calls. The calls are words filed in the database; no cut-off is given here.
Columns and labels:
[1] = target: T1, Beta-2 adrenergic receptor (Homo sapiens, UniProt P07550); assay: Displacement of [3H]dihydroalprenolol from beta2-adrenoceptor after 90 mins by liquid scintillation counting
Target sequence in this assay (P07550 whole entry): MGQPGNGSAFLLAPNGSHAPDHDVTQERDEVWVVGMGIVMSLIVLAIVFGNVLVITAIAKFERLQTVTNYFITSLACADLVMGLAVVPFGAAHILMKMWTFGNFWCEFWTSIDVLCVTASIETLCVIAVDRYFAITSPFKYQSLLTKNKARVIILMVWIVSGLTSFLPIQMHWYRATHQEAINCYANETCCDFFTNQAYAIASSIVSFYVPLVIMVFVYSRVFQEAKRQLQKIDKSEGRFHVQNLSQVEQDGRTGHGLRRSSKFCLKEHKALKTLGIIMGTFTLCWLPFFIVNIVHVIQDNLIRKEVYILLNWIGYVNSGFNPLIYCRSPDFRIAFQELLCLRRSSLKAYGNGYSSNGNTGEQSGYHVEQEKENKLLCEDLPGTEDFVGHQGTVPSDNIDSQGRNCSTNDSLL

[2] = target: T1, Beta-2 adrenergic receptor; assay: Agonist activity at recombinant human beta2-adrenoceptor expressed in whole cells assessed as cAMP accumulation by homogeneous radioimmunoassay; assay type: functional, cell-based
Target sequence in this assay (P07550 whole entry): as above

[3] = target: T1, Beta-2 adrenergic receptor; assay: Ratio of pEC50 for recombinant human beta2-adrenoceptor expressed in whole cells to pEC50 for beta2-adrenoceptor endogenously expressed in human BEAS-2B cells; assay type: cell-based
Method in brief: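 cAMP accumulation was measured by homogeneous radioimmunoassay (Flashplate) in two systems: whole cells overexpressing cloned human β2-adrenoceptor, and BEAS-2B human bronchial epithelial cells with endogenous β2-adrenoceptor. Potency was taken from each, and intrinsic activity from BEAS-2B.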
Target sequence in this assay (P07550 whole entry, looked up): as the sequence (P07550 whole entry) above

[4] = target: Beta-1 adrenergic receptor (Homo sapiens, UniProt P08588); assay: Agonist activity at recombinant human beta1-adrenoceptor expressed in whole cells assessed as cAMP accumulation by homogeneous radioimmunoassay; assay type: functional, cell-based
Beta-1 adrenergic receptor, sequence (P08588 whole entry): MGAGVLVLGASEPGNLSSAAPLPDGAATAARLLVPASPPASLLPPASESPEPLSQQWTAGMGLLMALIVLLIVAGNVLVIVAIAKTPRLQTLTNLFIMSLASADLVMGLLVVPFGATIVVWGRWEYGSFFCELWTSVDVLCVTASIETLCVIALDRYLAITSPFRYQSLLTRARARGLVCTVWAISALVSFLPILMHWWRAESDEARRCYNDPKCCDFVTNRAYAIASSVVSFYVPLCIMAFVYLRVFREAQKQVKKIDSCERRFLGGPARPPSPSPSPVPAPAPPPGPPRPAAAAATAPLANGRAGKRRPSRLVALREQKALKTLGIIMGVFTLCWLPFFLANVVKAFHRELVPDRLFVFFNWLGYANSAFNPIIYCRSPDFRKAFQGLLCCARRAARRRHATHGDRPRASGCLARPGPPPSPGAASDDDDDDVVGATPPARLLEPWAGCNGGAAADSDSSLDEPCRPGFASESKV

[5] = target: T1, Beta-2 adrenergic receptor; assay: Agonist activity at beta2-adrenoceptor endogenously expressed in human BEAS-2B cells assessed as cAMP accumulation by homogeneous radioimmunoassay; assay type: functional, cell-based
Target sequence in this assay (P07550 whole entry): as the sequence (P07550 whole entry) above

Homo sapiens = species on record: Homo sapiens; assay: Selectivity ratio of pEC50 for recombinant human beta2-adrenoceptor to pEC50 for human beta1-adrenoceptor
Method in brief: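 Agonist stimulation of cAMP accumulation was measured by homogeneous radioimmunoassay (Flashplate) in whole cells overexpressing cloned human β2- or β1-adrenoceptor. Selectivity was calculated as the ratio of agonist EC50 potencies at the two subtypes.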

Cavia porcellus [6] = assay: Bronchoprotective activity in Ach-stimulated guinea pig assessed as reduction in pulmonary resistance at 30 ug/mL administered via nebulization measured at 48 hrs post-dosing by head-out plethysmography; assay type: functional, organism-based
Method in brief: (§1)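 Guinea pigs dosed by nebulization, with water as control. Pulmonary resistance was measured in anesthetized, spontaneously breathing animals by head-out plethysmography. Bronchoconstriction was induced with increasing intravenous acetylcholine doses. The read-out was PD2, the ACh dose needed to double baseline resistance.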

Cavia porcellus [7] = assay: Bronchoprotective activity in Ach-stimulated guinea pig assessed as reduction in pulmonary resistance at 30 ug/mL administered via nebulization measured after 1.5 hrs by head-out plethysmography; assay type: functional, organism-based; method in brief: as §1
Cavia porcellus [8] = assay: Bronchoprotective activity in Ach-stimulated guinea pig assessed as reduction in pulmonary resistance at 300 ug/mL administered via nebulization measured after 24 hrs by head-out plethysmography; assay type: functional, organism-based

IC50 [1] [nM] | EC50 [2] [nM] | Compound | also measured
2000 |  | OCc1cc(C(O)CNCc2ccc(NCC(O)c3ccc(O)c(CO)c3)cc2)ccc1O (configuration not stated) | 
 | 50.1 | CC(C)(C)c1ccc(C(O)CNc2ccc(CCNCC(O)c3ccc(O)c(CO)c3)cc2)cc1 (configuration not stated) | 
 | 1.58 | OCc1cc(C(O)CNCCc2ccc(NCC(O)c3ccc(Cl)cc3)cc2)ccc1O (configuration not stated) | 
251 |  | OCc1cc(C(O)CNCCc2ccc(NCC(O)c3ccc(O)c(CO)c3)cc2)ccc1O (configuration not stated) | 
 | 63.1 | CC(C)CCc1ccc(C(O)CNc2ccc(CCNCC(O)c3ccc(O)c(CO)c3)cc2)cc1 (configuration not stated) | 
 | 2 | OCc1cc(C(O)CNCCc2ccc(NCC(O)c3ccc(F)cc3)cc2)ccc1O (configuration not stated) | 
 | 7.94 | OCc1cc(C(O)CNCCc2ccc(NCC(O)c3ccc(O)cc3)cc2)ccc1O (configuration not stated) | 
 | 0.316 | OCc1cc([C@@H](O)CNCCc2ccc(NC[C@@H](O)c3ccccc3)cc2)ccc1O (mixture of isomers) | Ratio [3]: 10; EC50 [4]: 251 nM; EC50 [5]: 3.98 nM
 | 6.31 | COc1ccc(OC)c(C(O)CNc2ccc(CCNCC(O)c3ccc(O)c(CO)c3)cc2)c1 (configuration not stated) | 
 | 39.8 | COc1ccc(C(O)CNc2ccc(CCNCC(O)c3ccc(O)c(CO)c3)cc2)c(OC)c1 (configuration not stated) | 
 | 50.1 | OCc1cc(C(O)CNCCc2ccc(NCC(O)c3ccc4ccccc4c3)cc2)ccc1O (configuration not stated) | 
 | 39.8 | OCc1cc(C(O)CNCCc2ccc(NCC(O)c3ccc(-c4ccccc4)cc3)cc2)ccc1O (configuration not stated) | 
 | 2.51 | Cc1ccc(C(O)CNc2ccc(CCNCC(O)c3ccc(O)c(CO)c3)cc2)cc1 (configuration not stated) | 
 | 0.316 | CC(C)(Cc1ccc(NCC(O)c2ccccc2)cc1)NCC(O)c1ccc(O)c(CO)c1 (configuration not stated) | 
39.8 | 0.316 | OCc1cc(C(O)CNCCc2ccc(NCC(O)c3ccccc3)cc2)ccc1O (configuration not stated) | 
 | 0.1 | OCc1cc([C@@H](O)CNCCc2ccc(NC[C@H](O)c3ccccc3)cc2)ccc1O | Ratio [3]: 10; Ratio (Homo sapiens): > 300; Activity (Cavia porcellus [6]): inactive; EC50 [4]: 251 nM; Activity (Cavia porcellus [7]): Active; EC50 [5]: 1.26 nM

Further lines, the compound ahead of its results:

Compound | IC50 [1] [nM] | EC50 [2] [nM] | also measured
OCc1cc(C(O)CNCCc2ccc(CCNCC(O)c3ccc(O)c(CO)c3)cc2)ccc1O (configuration not stated) | 100000 |  | 
OCc1cc(C(O)CNC2CCC(CC3CCC(NCC(O)c4ccc(O)c(CO)c4)CC3)CC2)ccc1O (configuration not stated) | 20000 |  | 
OC(CNCCc1ccc(NCC(O)c2ccccc2)cc1)c1ccccc1 (configuration not stated) | 251 |  | 
OCc1cc(C(O)CNC2Cc3ccc(NCC(O)c4ccccc4)cc3C2)ccc1O (configuration not stated) |  | 5.01 | 
OCc1cc(C(O)CNCCc2ccc(OCC(O)c3ccccc3)cc2)ccc1O (configuration not stated) |  | 0.398 | 
OCc1cc(C(O)CNCC2CCCC(CNCC(O)c3ccc(O)c(CO)c3)C2)ccc1O (configuration not stated) | 10000 |  | 
OCc1cc(C(O)CNCc2cccc(CNCC(O)c3ccc(O)c(CO)c3)c2)ccc1O (configuration not stated) | 20000 |  | 
Nc1c(Cl)cc([C@@H](O)CNCCc2ccc(NC[C@H](O)c3ccccc3)cc2)cc1Cl |  | 0.398 | 
OCc1cc(C(O)CN[C@H]2CC[C@H](NCC(O)c3ccc(O)c(CO)c3)CC2)ccc1O (some centres not stated) | 5010 |  | 
O=c1ccc2c([C@@H](O)CNCCc3ccc(NC[C@H](O)c4ccccc4)cc3)ccc(O)c2[nH]1 |  | 0.126 | Ratio [3]: 10; EC50 [5]: 1.26 nM
OCc1cc(C(O)CNCc2ccc(CNCC(O)c3ccc(O)c(CO)c3)cc2)ccc1O (configuration not stated) | 50100 |  | 
OCc1cc(C(O)CNCCCCNCC(O)c2ccc(O)c(CO)c2)ccc1O (configuration not stated) | 10000 |  | 
CN(CC(O)c1ccccc1)c1ccc(CCNCC(O)c2ccc(O)c(CO)c2)cc1 (configuration not stated) |  | 2 | 
O=CNc1cc([C@@H](O)CNCCc2ccc(NC[C@H](O)c3ccccc3)cc2)ccc1O [MILVETEROL] |  | 0.0631 | Ratio [3]: 10; Ratio (Homo sapiens): > 300; Activity (Cavia porcellus [6]): Active; EC50 [4]: 25.1 nM; Activity (Cavia porcellus [7]): Active; EC50 [5]: 0.501 nM
CC(C)(CNCC(O)c1ccc(O)c(CO)c1)CNCC(O)c1ccc(O)c(CO)c1 (configuration not stated) | 251000 |  | 
OCc1cc(C(O)CNCCCCCCOCCCCc2ccccc2)ccc1O (configuration not stated) |  |  | Activity (Cavia porcellus [8]): Active; Activity (Cavia porcellus [6]): inactive
OCc1cc(C(O)CNCCCCCCNCC(O)c2ccc(O)c(CO)c2)ccc1O (configuration not stated) | 7940 |  | 

Reference: ChEMBL document CHEMBL1938358, “A multivalent approach to the discovery of long-acting β(2)-adrenoceptor agonists for the treatment of asthma and COPD” (Bioorg Med Chem Lett, 2012)
